# Test results: publication PMC7317421 (Clinical Pharmacology in Drug Development, 2020)
# Read-outs that look alike come from different tables or passages of the source.
# Legend:
# [1] = Plasma pharmacokinetics, single ascending oral doses after overnight fast; assay type: in vivo, human; settings: fasted, Part 1; for AUC0‐∞ / Cmax: arithmetic mean (SD); for t½: mean ± SD
# Summary of the method: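 Randomized, double‑blind, placebo‑controlled interleaving crossover in 2 cohorts of 8. Each cohort received 4 ascending single doses, ≥10 days apart, taken with water after a ≥10‑h overnight fast. Blood sampled up to 72 h postdose. Plasma was extracted by protein precipitation with a stable‑isotope internal standard and measured by LC‑MS/MS with calibration 2.00–1000 ng/mL (LLOQ 2.00 ng/mL). Noncompartmental parameters were summarized descriptively by dose.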
# [2] = assay type: in vivo, human; settings: for AUCtau / Cmax: mean (SD)
# [3] = assay type: in vivo, human; settings: for Median Tmax (range) / Cmax / t½: 100 mg single oral dose, Part 3; for Cmax: arithmetic mean (SD); for t½: mean ± SD
# hepatic DNL = assay: Fructose-stimulated hepatic DNL inhibition; assay type: in vivo, human
# Summary of the method: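 Part 2, with baseline on day −6 and repeat on day 14 of dosing. On the evening/night before each challenge, subjects drank 4 doses of 70% D2O (60 mL each). Oral fructose 0.25 g/kg was then given every 30 min from 0 to 9.5 h, with dosing at 0 h. Body‑water deuterium was measured. Triglyceride‑palmitate was isolated from plasma by Folch extraction and TLC, and its methyl ester analysed by GC‑pyrolysis isotope‑ratio MS. Basal‑adjusted % newly made palmitate and AUEC10 were calculated.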
# [4] = Safety and tolerability: adverse events, vital signs, ECG; assay type: in vivo, human
# Summary of the method: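 Observed and self‑reported AEs, clinically significant physical‑exam changes and abnormal laboratory results were recorded. Vital signs and 12‑lead ECGs were monitored throughout. In Part 2, AEs were tallied separately for drug alone (days 1‑13) and for the periods with fructose/D2O. The safety set was everyone receiving ≥1 dose of study drug or fructose/D2O. Data were reviewed on an ongoing basis and summarized descriptively.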
# [5] = Fasting and postprandial serum triglycerides and fasting lipids; assay type: in vivo, human
# Summary of the method: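 Part 2, randomized 4:1 to drug or placebo with food, once daily or every 12 hours on days 1‑14. Fasting lipids were sampled after overnight fasts over 16 days. Total cholesterol, direct LDL and HDL were run on an automated chemistry analyzer. Postprandial triglycerides: 12 serial samples over 24 h on days 0 and 12. AUEC by trapezoid rule, averaged as AUEC24/24 when first, last and ≥75% of samples were available. Baseline was the mean of 0‑h values on days 0‑1.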
# [6] = Platelet count and mean platelet volume; assay type: in vivo, human
# [7] = rats; cited from earlier work
# [8] = monkeys; cited from earlier work
# [9] = humans; cited from earlier work
# [10] = 100 mg single dose, high‐fat meal vs fasted
# [11] = 100 mg every 12 hours, same withdrawn subject
smiles,measurement,setting,value
COc1cc(C(=O)N2CCC3(CC2)CC(=O)c2c(cnn2C(C)C)C3)cc(-c2ccc(C(=O)O)cc2)n1 [PF‐05221304],Median Tmax (range),[1]; 1 mg single oral dose,2.0 (1.0‐3.0) h
same,AUC0‐∞,[1]; 1 mg single oral dose,670.5 (182.2) ng·h/mL
same,Cmax,[1]; 1 mg single oral dose,48.3 (8.2) ng/mL
same,t½,[1]; 1 mg single oral dose,13.6 ± 3.4 h
same,Median Tmax (range),[1]; 3 mg single oral dose,2.5 (1.1‐4.0) h
same,AUC0‐∞,[1]; 3 mg single oral dose,2508 (476.0) ng·h/mL
same,Cmax,[1]; 3 mg single oral dose,177.0 (46.3) ng/mL
same,t½,[1]; 3 mg single oral dose,13.5 ± 3.5 h
same,Median Tmax (range),[1]; 10 mg single oral dose,3.0 (1.0‐5.0) h
same,AUC0‐∞,[1]; 10 mg single oral dose,8603 (1603.8) ng·h/mL
same,Cmax,[1]; 10 mg single oral dose,608.5 (134.0) ng/mL
same,t½,[1]; 10 mg single oral dose,18.3 ± 2.3 h
same,Median Tmax (range),[1]; 30 mg single oral dose,2.0 (0.5‐4.0) h
same,Cmax,[1]; 30 mg single oral dose,2008 (421.7) ng/mL
same,t½,[1]; 30 mg single oral dose,17.6 ± 2.6 h
same,Median Tmax (range),[1]; 100 mg single oral dose,2.0 (1.0‐4.0) h
same,Cmax,[1]; 100 mg single oral dose,7435 (1904.5) ng/mL
same,t½,[1]; 100 mg single oral dose,16.0 ± 3.6 h
same,Median Tmax (range),[1]; 200 mg single oral dose,2.0 (0.5‐4.0) h
same,t½,[1]; 200 mg single oral dose,15.3 ± 3.4 h
same,Median Tmax (range),[1]; 240 mg single oral dose,1.5 (1.0‐4.0) h
same,t½,[1]; 240 mg single oral dose,15.2 ± 2.8 h
same,Median Tmax (range),"[2]; Day 1, 1 mg every 12 hours",3.0 (3.0‐5.0) h
same,AUCtau,"[2]; Day 1, 1 mg every 12 hours",384.5 (71.1) ng·h/mL
same,Cmax,"[2]; Day 1, 1 mg every 12 hours",54.4 (9.0) ng/mL
same,Median Tmax (range),"[2]; Day 1, 3 mg every 12 hours",5.0 (2.0‐6.0) h
same,AUCtau,"[2]; Day 1, 3 mg every 12 hours",1038 (131.4) ng·h/mL
same,Cmax,"[2]; Day 1, 3 mg every 12 hours",142.7 (21.2) ng/mL
same,Median Tmax (range),"[2]; Day 1, 10 mg every 12 hours",3.5 (1.0‐5.0) h
same,AUCtau,"[2]; Day 1, 10 mg every 12 hours",3811 (767.3) ng·h/mL
same,Cmax,"[2]; Day 1, 10 mg every 12 hours",584.6 (91.2) ng/mL
same,Median Tmax (range),"[2]; Day 1, 30 mg every 12 hours",5.0 (3.0‐5.0) h
same,Cmax,"[2]; Day 1, 30 mg every 12 hours",1689 (256.7) ng/mL
same,Median Tmax (range),"[2]; Day 1, 40 mg once daily",4.0 (2.0‐8.0) h
same,Cmax,"[2]; Day 1, 40 mg once daily",1986 (591.8) ng/mL
same,Median Tmax (range),"[2]; Day 1, 100 mg every 12 hours",3.5 (0.5‐5.0) h
same,Cmax,"[2]; Day 1, 100 mg every 12 hours",6831 (1388.6) ng/mL
same,Median Tmax (range),"[2]; Day 1, 100 mg once daily",4.0 (2.0‐6.0) h
same,Cmax,"[2]; Day 1, 100 mg once daily",5965 (1252.2) ng/mL
same,Median Tmax (range),"[2]; Day 7, 1 mg every 12 hours",3.0 (2.0‐5.0) h
same,AUCtau,"[2]; Day 7, 1 mg every 12 hours",760.4 (202.4) ng·h/mL
same,Cmax,"[2]; Day 7, 1 mg every 12 hours",91.4 (19.3) ng/mL
same,Median Tmax (range),"[2]; Day 7, 3 mg every 12 hours",5.0 (3.0‐5.1) h
same,AUCtau,"[2]; Day 7, 3 mg every 12 hours",2264 (484.8) ng·h/mL
same,Cmax,"[2]; Day 7, 3 mg every 12 hours",283.1 (49.1) ng/mL
same,Median Tmax (range),"[2]; Day 7, 10 mg every 12 hours",5.0 (5.0‐6.0) h
same,AUCtau,"[2]; Day 7, 10 mg every 12 hours",8334 (2131.6) ng·h/mL
same,Cmax,"[2]; Day 7, 10 mg every 12 hours",1009 (215.9) ng/mL
same,Median Tmax (range),"[2]; Day 7, 30 mg every 12 hours",5.0 (3.0‐6.0) h
same,Cmax,"[2]; Day 7, 30 mg every 12 hours",3229 (741.0) ng/mL
same,Median Tmax (range),"[2]; Day 7, 40 mg once daily",4.0 (3.0‐6.0) h
same,Cmax,"[2]; Day 7, 40 mg once daily",2654 (674.6) ng/mL
same,Median Tmax (range),"[2]; Day 7, 100 mg every 12 hours",3.5 (3.0‐5.0) h
same,Median Tmax (range),"[2]; Day 7, 100 mg once daily",4.0 (2.0‐6.0) h
same,Cmax,"[2]; Day 7, 100 mg once daily",7894 (1117.5) ng/mL
same,excreted in urine as unchanged drug over the dosing interval (Aeτ),"[2]; day 7, Part 2",Less than 1%
same,accumulation for AUCtau,[2]; every‐12‐hour dosing,approximately 2 fold
same,median Tmax,[2]; multiple oral doses 1‐100 mg every 12 hours and 40‐100 mg once daily with food,3 to 5 h
same,accumulation for AUCtau,[2]; once‐daily dosing,approximately 1.5 fold
same,steady state achieved (trough concentrations),"[2]; repeated dosing, Part 2",≤ 7 days
same,Geometric mean AUC0‐∞,"[3]; 100 mg single dose, fasted",79 320 ng·h/mL
same,geometric mean Cmax,"[3]; 100 mg single dose, fasted, CV% 25%",7479 ng/mL
same,Geometric mean AUC0‐∞,"[3]; 100 mg single dose, fed",72 360 ng·h/mL
same,geometric mean Cmax,"[3]; 100 mg single dose, fed, CV% 41%",5592 ng/mL
same,decrease of AUC0‐∞ with food,[3]; [10],~9%
same,plasma Cmax reduction with food,[3]; [10],25%
same,Median Tmax (range),[3]; fasted state,2.5 (1.0‐3.0) h
same,Cmax,[3]; fasted state,7671 (1699.8) ng/mL
same,t½,[3]; fasted state,12.3 ± 2.0 h
same,Median Tmax (range),[3]; fed state,5.0 (2.0‐8.0) h
same,Cmax,[3]; fed state,5947 (1982.1) ng/mL
same,t½,[3]; fed state,13.2 ± 3.5 h
same,"Adjusted % inhibition of newly made triglyceride‐palmitate (DNL), AUEC10","hepatic DNL; 10 mg Q12H, day 14 vs baseline (day −6)",80.0%
same,hepatic DNL inhibition over a 10‐hour period postdose,hepatic DNL; doses <40 mg/day,≤ 80%
same,"inhibition of DNL (AUEC of newly made triglyceride‐palmitate), near‐maximal","hepatic DNL; doses ≥40 mg/day, 14 days",> 90%
same,subjects with AEs,"[4]; Part 1 (single doses, PF‐05221304 or placebo periods)",5 subjects
same,subjects with AEs,[4]; Part 3 (100 mg single dose fed/fasted),3 subjects
same,vital signs or cardiac conduction intervals (12‐lead ECG),[4]; all parts,no clinically significant changes
same,tolerability,"[4]; single 1‐240 mg, repeated 2‐200 mg daily",well tolerated at all doses
same,maximum tolerated dose,"[4]; up to 240 mg single, 200 mg/day repeated",not identified
same,elevated fasting serum triglyceride levels (1 subject),[5]; [11],2.1 fold
same,elevated postprandial serum triglyceride levels (1 subject),[5]; [11],2.6 fold
same,fasting and postprandial serum triglyceride levels,[5]; repeated daily doses ≥40 mg/day,increased
same,"maximum decline from day 0 in platelet count (1 subject, moderate AE)","[6]; 100 mg every 12 hours, day 13 + 24 hours, one person",53 000 /µL
same,platelet volume,[6]; doses ≥20 mg/day administered every 12 hours,increases in platelet volume
same,platelet count,[6]; repeated doses ≤40 mg/day,No change in platelet count
same,platelet count,[6]; repeated dosing ≥60 mg/day,gradual decline in platelet count from day 7 onward
same,lowest platelet count observed,"[6]; repeated dosing, Part 2",≥ 100 000 /µL
same,platelet count,"[6]; single doses, 1‐ to 240‐mg dose range",did not change
same,asymmetric hepatic distribution,[7],≥ 100 fold
same,asymmetric hepatic distribution,[8],≥ 100 fold
Cc1nc2ccc(C(=O)N3CCC4(CC3)CC(=O)c3c(cnn3C(C)C)C4)cc2[nH]1 [PF‐05175157],platelet count,[9],decreased platelet count
